Assay results from different studies.
MTNR1B: Melatonin receptor type 1B (MTNR1B, Homo sapiens, UniProt P49286)
PDE4D: 3',5'-cyclic-AMP phosphodiesterase 4D (PDE4D, Homo sapiens, UniProt Q08499)

Structure (SMILES)	target	assay	system	setting	endpoint	value
COc1ccc2cccc(C(CO)CNC(=O)CF)c2c1 (stereo not drawn)	MTNR1B	GTPγS binding, agonist, radiometric		cell membranes	Emax	99%
Cc1nn(C)cc1-c1nc2c(N3CCN(Cc4ccc(Cl)cc4)CC3)c(Cl)cnc2[nH]1	Calcium/calmodulin-dependent protein kinase type 1G (CAMK1G, Homo sapiens, UniProt Q96NX5)	binding, competition with immobilised ligand		1 µM	remaining binding	100%
COc1ncccc1-c1cnn2ccc(N3CCN(C(=O)OC(C)C)CC3)nc12	Serine/threonine-protein kinase MAK (MAK, Homo sapiens, UniProt P20794)	binding, competition with immobilised ligand		1 µM	remaining binding	100%
c1ccc(C(NCCNC(c2ccccc2)c2ccccc2)c2ccccc2)cc1	Phospholipase A2, major isoenzyme (PLA2G1B, Sus scrofa, UniProt P00592)	cell-free assay, inhibitor		10 µM	inhibition	4%
CC1(C)[C@@H](O)CC[C@]2(C)[C@H]3C(=O)C=C4[C@@H]5C[C@@](C)(C(=O)O)CC[C@]5(C)CC[C@@]4(C)[C@]3(C)CC[C@@H]12	PDE4D	enzyme activity, inhibitor, radiometric		50 µM	inhibition	42.4%
CC[C@H](C)[C@@H]1NC(=O)[C@@H]2CSSC[C@H](NC(=O)[C@@H](NC(=O)CN)[C@@H](C)O)C(=O)N[C@@H](CC(N)=O)C(=O)N[C@@H]([C@@H](C)O)C(=O)N3CCC[C@H]3C(=O)NCC(=O)N[C@H]3CSSC[C@H](NC(=O)[C@H](CCSC)NC(=O)[C@H](CC(C)C)NC(=O)[C@H](CCCNC(=N)N)NC(=O)CNC(=O)CNC(=O)[C@H](CC(=O)O)NC1=O)C(=O)NCC(=O)N[C@@H](CCC(=O)O)C(=O)N[C@@H]([C@@H](C)O)C(=O)N[C@H](C(=O)N[C@H](C(=O)NCC(=O)O)C(C)C)CSSC[C@H](NC(=O)[C@H]([C@@H](C)O)NC3=O)C(=O)N[C@@H](CO)C(=O)N[C@@H](Cc1c[nH]c3ccccc13)C(=O)N1CCC[C@H]1C(=O)N[C@@H](C(C)C)C(=O)N2	Prothrombin (F2, Homo sapiens, UniProt P00734)	binding, SPR			koff	~0.001 s⁻¹
O=C(O)c1cc(O)c2c(c1)C(=O)c1cccc(O)c1C2=O	PDE4D	enzyme activity, inhibitor, radiometric		50 µM	inhibition	9.01%
Nc1ncc(-c2nc(N3CCOCC3)nc(N3CCOCC3)n2)c(C(F)F)n1	Non-receptor tyrosine-protein kinase TNK1 (TNK1, Homo sapiens, UniProt Q13470)	binding, competition with immobilised ligand		10 µM	remaining binding	83%
CC(C)=CCc1cc(-c2coc3cc(O)cc(O)c3c2=O)cc(O)c1O	PDE4D	enzyme activity, inhibitor, radiometric		50 µM	inhibition	100%
COc1ccc2[nH]cc(CCNC(=O)CI)c2c1	MTNR1B	β-arrestin recruitment, agonist	MT2	90 min	Emax	92%
COc1cc(O)ccc1/C=C/C(=O)c1ccc(O)cc1	PDE4D	enzyme activity, inhibitor, radiometric		5 µM	inhibition	-1.92%
CCN(CC)CCCC[C@H](NC(=O)[C@H](CC(C)C)NC(=O)[C@H](C)NC(=O)[C@H](Cc1ccccc1)NC(=O)c1ccc(C(C)(C)C)cc1)C(=O)N[C@@H](CO)C(=O)OC	Prostaglandin E2 receptor EP4 subtype (PTGER4, Homo sapiens, UniProt P35408)	ligand displacement, radioligand		10 µM	remaining binding	95.2%
